The text below walks through data of ChEMBL document CHEMBL4513216, “Probing the Open Global Health Chemical Diversity Library for Multistage-Active Starting Points for Next-Generation Antimalarials” (ACS Infect Dis, 2020).

The structures appear in SMILES notation.

The series is described as follows: Toxicity liver stage against HepG2, at 10uM. Also noted: test concentration 10 uM, cell line HepG2-A16-CD81EGFP. In kind it is cell-based. The settings on record: human, HepG2-A16-CD81EGFP cells; read-out: INHIBITION
The method in brief: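 Uninfected HepG2-A16-CD81EGFP cells, 3 × 10^3 per well, 1536-well, plated on prespotted compound at 10 μM final, parasite-free screening media added to match infected plates; puromycin 10 μM positive, DMSO 0.5% negative; run in parallel with 48 h PbLuc assay at 37 °C, 5% CO2; viability by CellTiter-Glo luminescence, normalized to controls.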
`CS(=O)(=O)N1C[C@H]2CCCN(Cc3ccsc3)[C@H]2C1`: the cytotoxicity at 10 µM was 6.43%. Consider `O=c1[nH]cnc2c1CCN(S(=O)(=O)c1ccc(Cl)cc1)C2`, for which the cytotoxicity at 10 µM is -1.68%.

With `Cc1ccccc1CC1(C(=O)O)CCCN(c2ncnc3[nH]ccc23)C1` (stereo not given), the cytotoxicity at 10 µM worked out at 3.63%. Turning to `O=C(c1ccc(F)c(F)c1)N1CCC(Cn2cc(CO)nn2)CC1`, the cytotoxicity at 10 µM amounted to 5.95%. Consider `CCN(CC)Cc1ccccc1NCc1c(C)noc1C`, for which the cytotoxicity at 10 µM is -2.04%. On to `Cc1cc(F)c(S(=O)(=O)Nc2ccn(CCC#N)n2)cc1F`, for which the cytotoxicity at 10 µM was determined as 17.3%. For the compound `CC(=O)N[C@H]1CN(CC(=O)NCc2ccccc2C)C[C@@H]1C(C)C`, the cytotoxicity at 10 µM was determined as 1.69%. With `COc1ccc(CN2CCN(c3ncc(Cl)cn3)CC2)cc1`, the cytotoxicity at 10 µM was -4.86%. Consider `O=C1CC[C@H]2CN(Cc3ccc(Cl)s3)CC[C@H]2N1CCc1c[nH]cn1`, for which the cytotoxicity at 10 µM came out at 38.5%. For the compound `Cc1nccnc1-n1c(COCC(=O)O)nc2c(C)cccc21`, the cytotoxicity at 10 µM was -6.29%. Take `Cn1cc(C(=O)CC2CCCN2C(=O)c2ccc3[nH]ncc3c2)cn1` (stereo not given): the cytotoxicity at 10 µM is -2.53%.

Consider `COc1cccc(CC2CN(C(=O)c3ccnn3C)CCO2)c1` (stereo not given), for which the cytotoxicity at 10 µM is 0.769%.

Take `O=C(Cc1ccsc1)NCC1OCCc2cn(CC3CC3)nc21` (stereo not given): the cytotoxicity at 10 µM was 9.77%. With `CCOc1ccc(CN2CCN(C(=O)c3ccc(C)n3C)CC2)cc1`, the cytotoxicity at 10 µM amounted to 19.2%. `Cc1cc2nc(C(C)C)cc(N3CCN(c4ccc(O)cc4)CC3)n2n1`: the cytotoxicity at 10 µM stood at 10.8%. The result for `COc1cccc(C)c1C(=O)N1CCc2ncnc(NCCO)c2CC1` reads 5.69%; that for `Cc1ncc2c(n1)CN(Cc1nnc(-c3ccccc3)o1)CC2`, -9.77%; that for `O=C(c1ccccc1)C1CCN(C(=O)CC2COCCN2)CC1` (stereo not given), -163%. As for `Fc1cnc(N2CCOCC3(CCCNC3)C2)nc1` (stereo not given), the figure is -5.36%; as for `Cc1oncc1C(=O)N1C[C@H]2CCCC(N(C)Cc3cccs3)[C@H]2C1` (stereo not given in full), 18.8%; as for `CCc1nccn1C1CCCN(C(=O)c2cnn3cccnc23)C1` (stereo not given), -18.2%. As for `Cn1c(C2CCCN2C(=O)CN2CCCC2=O)nc2ccccc21` (stereo not given), the cytotoxicity at 10 µM is -3.47%.

For `CNC(=O)NCCc1csc2ccccc12`, the cytotoxicity at 10 µM was 2.22%. Take `CS(=O)(=O)N[C@@H]1CCO[C@]2(CCN(CC3CCOCC3)C2)C1`: the cytotoxicity at 10 µM was -132%. Turning to `Cc1cc(N)nc(SC2CCN(c3ccccc3)C2=O)n1` (stereo not given), the cytotoxicity at 10 µM is -0.572%.

`CN(C)C(=O)N1CC2(CCOCC2)c2cc(NS(=O)(=O)C3CC3)ccc21`: the cytotoxicity at 10 µM was -7.15%. Take `CSc1ncc(C(=O)N2C[C@@H]3CC[C@H]2CN(S(=O)(=O)N(C)C)C3)cn1`: the cytotoxicity at 10 µM worked out at 0.0773%.

In the case of `CCC(=O)NCc1ccc(N2CCCCC2)cc1`, the cytotoxicity at 10 µM was -6.89%. The result for `O=C(CCC(=O)N1CCC(Cc2ccc(CO)cc2)C1)c1ccccc1` (stereo not given) reads 0.727%; that for `O=C(NCCOCC(F)(F)F)c1ccc(-c2ccccc2)[nH]c1=O`, -13.9%; that for `c1cc(CN2CCCC3(COCCN(Cc4c[nH]nn4)C3)C2)cs1` (stereo not given), 8.59%. Consider `O=C(O)c1cccc(C2CCCN(S(=O)(=O)C3CC3)C2)c1` (stereo not given), for which the cytotoxicity at 10 µM amounted to 3.24%.

On to `CCOc1ccc(Cl)c(C(=O)N2CCN(c3ccncc3)CC2)n1`, for which the cytotoxicity at 10 µM was -5.44%. With `CCCC(=O)N1CCN(Cc2cc(-c3ccncc3)nn2C)CC1`, the cytotoxicity at 10 µM was -27.1%. On to `CC(C)c1nnc(CN2CCCC3(CC2)CN(C)C(=O)O3)o1` (stereo not given), for which the cytotoxicity at 10 µM was -1.52%. `CC(C)CN1CCC2(C1)CN(S(=O)(=O)c1cn(C)cn1)C2`: the cytotoxicity at 10 µM is -116%.

With `Cc1cccc(C(=O)NCc2ccccc2)n1`, the cytotoxicity at 10 µM is -4.83%. The result for `Cc1cc(-c2cc(N)c(=O)n(CC(=O)NC3CCCC3)n2)c(C)o1` reads 4.39%; that for `CN(CC(=O)Nc1ccncc1)CC1CCCN1c1cccnn1` (stereo not given), -2.01%.

Consider `NC(=O)CN1C(=O)CO[C@H]2CN(Cc3ccc(F)c(F)c3)C[C@H]21`, for which the cytotoxicity at 10 µM was 2.44%. As for `O=C(Cc1cccc(O)c1)NCCNc1nccc(C(F)(F)F)n1`, the figure is 7.48%; as for `CCCN1CCc2nc(SCc3ccccc3F)[nH]c(=O)c2C1`, -2.62%. For `Cc1nc(NC2CCN(S(=O)(=O)c3ccccc3)CC2)[nH]c(=O)c1C`, the cytotoxicity at 10 µM is -3.45%. Regarding `FC(F)(F)c1ccc2nc([C@H]3CCN(C4CCC4)C3)[nH]c2c1`, the cytotoxicity at 10 µM amounted to 8.04%.

Consider `CC(C)NC(=O)c1nnn(-c2cccc(C(F)(F)F)c2)c1C1CC1`, for which the cytotoxicity at 10 µM was -19%. Consider `c1ccc(CNc2cc(C3CCCNC3)ccn2)nc1` (stereo not given), for which the cytotoxicity at 10 µM is -0.565%.

For the compound `Cn1ncc2c1CCCN(C(=O)C1CCC1)C2`, the cytotoxicity at 10 µM is -3.15%. As for `Cc1ccc(NC(=O)c2cc(S(=O)(=O)N3CCCCC3)c[nH]2)cc1F`, the figure is 1.26%. The result for `CCCSc1ncc(-c2nccn2CCC(N)=O)cn1` reads -10.4%.

As for `Cc1nc(C(C)(C)C)sc1C(=O)NCCNc1ncccc1C#N`, the cytotoxicity at 10 µM was -15.8%.

On to `Cc1nn(C)c2nc(N3CCNC(=O)C3Cc3ccccc3)sc12` (stereo not given), for which the cytotoxicity at 10 µM was -2.32%. Take `c1cc(-c2nc(C3CCN(Cc4ccsc4)CC3)no2)ccn1`: the cytotoxicity at 10 µM was -26.5%. As for `Cc1cc(C(=O)N2CCCCC2C)ccc1NCCCO` (stereo not given), the figure is -4.35%.

Consider `O[C@@H]1CN(c2cnc3ccccc3n2)CC[C@H]1c1ccc2c(c1)OCO2`, for which the cytotoxicity at 10 µM came out at 22.4%. With `Cc1nc2c(c(=O)n1C)CCN(C(=O)CCc1ccccc1O)CC2`, the cytotoxicity at 10 µM was determined as 0.53%. On to `CCN(Cc1ccoc1)C(=O)NC1CCN(C(=O)OC(C)(C)C)C1` (stereo not given), for which the cytotoxicity at 10 µM came to 3.65%.

As for `CN(C)c1ccc(C(=O)N2Cc3cnc(C(C)(C)C)nc3C2)cc1`, the cytotoxicity at 10 µM was -5.51%. Regarding `CC(C)(C)CN(CCC#N)Cn1cc(Cl)cn1`, the cytotoxicity at 10 µM amounted to 6.29%.

As to `CCS(=O)(=O)c1ccccc1C(=O)N1CCCC(n2cccn2)C1` (stereo not given), the cytotoxicity at 10 µM is -29.9%. Take `COc1ccc2cccc(CC(=O)NCc3n[nH]c(=O)[nH]3)c2c1`: the cytotoxicity at 10 µM was -3.22%. Consider `CN(Cc1ccc2c(c1)OCCO2)c1ncc(S(N)(=O)=O)s1`, for which the cytotoxicity at 10 µM was 0.482%. Turning to `CC1=N[C@@]2(CC[C@@H]3CN(C(=O)NCCc4ccccc4)C[C@@H]32)C(=O)N1`, the cytotoxicity at 10 µM was -75.4%. On to `O[C@@H]1C[C@@H](c2nc(Cc3ccccc3)no2)N(Cc2ccc(F)cc2)C1`, for which the cytotoxicity at 10 µM was determined as 0.296%. Consider `CC(C)(C)c1coc([C@@H]2COCCN2Cc2ncc[nH]2)n1`, for which the cytotoxicity at 10 µM turned out to be 2.61%. As for `COc1ccc(S(=O)(=O)C(F)(F)F)cc1NC(=O)CSCC#N`, the cytotoxicity at 10 µM is -2.72%. In the case of `Cc1cnn(CC2CCCN2CC(=O)N(C)Cc2ccco2)c1` (stereo not given), the cytotoxicity at 10 µM is 10.8%. Regarding `CCN(C)C[C@@H]1CN(Cc2cnc3c(S(C)(=O)=O)cnn3c2)C[C@@H]1CO`, the cytotoxicity at 10 µM was -4.99%. As for `Cc1cc(C2CCCN2Cc2ccc(C(=O)Nc3nccs3)cc2)on1` (stereo not given), the figure is -6.03%. As to `CNS(=O)(=O)c1ccccc1N1CCN(C(=O)C(C)C)CC1`, the cytotoxicity at 10 µM was determined as 4%. As for `COCc1ccc(C(=O)N2CCN(CCS(C)(=O)=O)CC2)cc1`, the cytotoxicity at 10 µM is -1.33%.
